The values that follow come from ChEMBL document CHEMBL1140944, “A new class of vitamin D analogues that induce structural rearrangement of the ligand-binding pocket of the receptor” (J Med Chem, 2009).

As usually defined, the EC50 is the concentration giving half of the maximal effect.

Substitutions are numbered along the chain they refer to. The source made the active and inactive calls. The rule behind the calls is not given here.

Assay [1] deals with HL-60. Put plainly: Induction of cell differentiation in human HL60 cells after 4 days by NBT reduction assay. The assay is classed as functional, cell-based. In a few lines: (§1)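 HL-60 promyelocytic leukemia cells were plated at 2 × 10⁵ cells/plate in Eagle's modified medium. Compound was added at 10^-6, 10^-7 or 10^-8 M for 4 days. Differentiation was scored by nitro blue tetrazolium reduction.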

A further assay has as its target T1, Vitamin D3 receptor (Bos taurus, UniProt Q28037).
T1 sequence (Q28037 whole entry): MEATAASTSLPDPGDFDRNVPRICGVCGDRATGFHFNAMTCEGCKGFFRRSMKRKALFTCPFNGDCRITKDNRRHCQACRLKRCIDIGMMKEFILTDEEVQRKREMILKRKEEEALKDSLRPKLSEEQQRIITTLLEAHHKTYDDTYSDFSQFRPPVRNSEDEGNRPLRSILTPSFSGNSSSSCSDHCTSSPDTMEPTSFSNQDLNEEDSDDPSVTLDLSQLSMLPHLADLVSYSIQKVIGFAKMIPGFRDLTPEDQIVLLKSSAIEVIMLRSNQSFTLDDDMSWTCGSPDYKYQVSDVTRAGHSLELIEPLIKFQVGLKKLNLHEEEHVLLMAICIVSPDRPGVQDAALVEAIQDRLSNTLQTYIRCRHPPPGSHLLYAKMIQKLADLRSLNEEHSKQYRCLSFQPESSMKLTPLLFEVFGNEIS
Put plainly: Displacement of [3H]1,25-(OH)2D3 from bovine thymus vitamin D receptor. In a few lines: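 Bovine thymus VDR was dissolved in 0.05 M phosphate buffer, pH 7.4, with 0.3 M KCl and 5 mM DTT. Free ligand was removed with dextran-coated charcoal (20 min, 4 °C) and supernatant radioactivity counted. Nonspecific binding was subtracted; EC₅₀ came from dose-response curves; duplicate.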
On the technique in general: Loss of bound radioactivity is the signal in a displacement assay; it reports binding, not function.

Assay [2] has as its target T2, Vitamin D3 receptor (Homo sapiens) (UniProt P11473).
T2 sequence (whole entry): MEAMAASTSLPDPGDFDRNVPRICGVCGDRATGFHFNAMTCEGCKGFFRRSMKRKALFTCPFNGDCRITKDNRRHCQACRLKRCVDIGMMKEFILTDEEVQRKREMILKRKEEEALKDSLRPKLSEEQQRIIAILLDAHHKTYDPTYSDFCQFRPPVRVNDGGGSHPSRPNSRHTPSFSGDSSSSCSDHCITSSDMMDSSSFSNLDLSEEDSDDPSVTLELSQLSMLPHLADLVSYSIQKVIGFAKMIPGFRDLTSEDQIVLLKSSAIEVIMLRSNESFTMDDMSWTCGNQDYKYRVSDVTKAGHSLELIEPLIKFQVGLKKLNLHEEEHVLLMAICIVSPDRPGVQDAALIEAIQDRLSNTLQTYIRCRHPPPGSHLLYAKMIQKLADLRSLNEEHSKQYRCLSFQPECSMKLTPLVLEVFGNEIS
Put plainly: Antagonist activity at full length human VDR expressed in african green monkey Cos7 cells overexpressing mouse osteopontin vitamin D-responsive element assessed as inhibition of 1,25-(OH)2D3-induced transcriptional activation after 16 hrs by dual luciferase reporter gene assay. The format is functional, cell-based. Particulars: COS-7. The essentials:
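Cos7 cells were transfected with full-length hVDR, the SPPx3-TK-Luc osteopontin VDRE reporter and pRL-CMV. Test ligands were given together with 10^-9 M 1,25-(OH)₂D₃ for 16 h. Dual luciferase signal was normalized to the sea pansy control, with activity at 10^-8 M 1,25-(OH)₂D₃ set as 1; triplicate.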
(In a reporter assay the amount or activity of a reporter protein is the signal.)

In assay [3] the test system is HEK293. Nature of the assay: Inhibition of 1,25-(OH)2D3-induced CYP24A1 mRNA expression in HEK293 cells at 10^-6 M after 24 hrs by quantitative real time PCR. The note with it: Homo sapiens. The format is functional, cell-based. In a few lines:
(§2)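 HEK293 cells were treated for 24 h with 10^-6 M compound, without (12) or with (15) 10^-8 M 1,25-(OH)₂D₃. CYP24A1 mRNA was measured by quantitative real-time RT-PCR and normalized to actin mRNA; mean ± SD of triplicates.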

The target in assay [4] is T2, Vitamin D3 receptor (Homo sapiens). Put plainly: Agonist activity at full length human VDR expressed in HEK293 cells overexpressing mouse osteopontin vitamin D-responsive element assessed as transcriptional activation after 16 hrs by dual luciferase reporter gene assay. The format is functional, cell-based.
Assay [5] has the same target. Put plainly: Antagonist activity at full length human VDR expressed in HEK293 cells overexpressing mouse osteopontin vitamin D-responsive element assessed as inhibition of 1,25-(OH)2D3-induced transcriptional activation after 16 hrs by dual luciferase reporter gene assay. The format is functional, cell-based.
In assay [6] the test system is HL-60. Nature of the assay: Inhibition of 1,25-(OH)2D3-induced cell differentiation in human HL60 cells assessed as morphological changes at 10^-6 M by Wright-Geimsa staining. The format is functional, cell-based. The essentials:
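HL-60 cells were stained with Wright-Giemsa and their morphology examined by light microscopy.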

Assay [7] deals with HEK293. Put plainly: Inhibition of 1,25-(OH)2D3-induced CYP24A1 mRNA expression in HEK293 cells after 24 hrs by real time PCR. The assay is classed as functional, cell-based. The note with it: Homo sapiens. In a few lines: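 HEK293 cells were exposed to the indicated compound concentrations for 24 h. CYP24A1 mRNA was quantified by real-time RT-PCR against actin; triplicate.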

Assay [8] relates to HL-60. Put plainly: Inhibition of 1,25-(OH)2D3-induced cell differentiation in human HL60 cells after 4 days by NBT reduction assay. The assay is classed as functional, cell-based. The essentials:
as §1

Assay [9] concerns the target T2, Vitamin D3 receptor (Homo sapiens). Nature of the assay: Antagonist activity at human VDR expressed in african green monkey COS7 cells overexpressing GAL4 response element assessed as RXRalpha recruitment by mammalian two hybrid assay. The assay is classed as functional, cell-based. Particulars: COS-7.
Assay [10] shares this target. Nature of the assay: Antagonist activity at human VDR expressed in african green monkey COS7 cells overexpressing GAL4 response element assessed as SRC1 peptide recruitment by mammalian two hybrid assay. The note with it: COS-7. The format is functional, cell-based.
Assay [11] relates to HL-60. Put plainly: Inhibition of 1,25-(OH)2D3-induced differentiation in human HL60 cells after 4 days by NBT reduction assay.
Assay [12] relates to T3, Vitamin D3 receptor (Homo sapiens), P11473 [H397A].
T3 sequence (whole entry): T2 sequence (whole entry) with H397A
Nature of the assay: Agonist activity at full length human VDR H397A mutant expressed in african green monkey COS7 cells overexpressing mouse osteopontin vitamin D-responsive element assessed as transcriptional activation at 10^-6 M after 16 hrs by dual luciferase reporter gene assay. The format is functional, cell-based. Particulars: COS-7. In a few lines: (§3)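 COS-7 cells in DMEM with 5% FBS, seeded at 2 × 10⁴ per well. After 24 h they were lipofected with the mutant hVDR plasmid (pCMX-hVDR), the SPPx3-TK-Luc reporter (three mouse osteopontin VDREs) and the pRL-CMV control. After 8 h, ligand was added at 10^-6 M, or ethanol vehicle, for 16 h. Firefly luciferase was normalized to the internal control; triplicate.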

The subject of assay [13] is T4, Vitamin D3 receptor (Homo sapiens), P11473 [H305A].
T4 sequence (whole entry): T2 sequence (whole entry) with H305A
Put plainly: Agonist activity at full length human VDR H305A mutant expressed in african green monkey COS7 cells overexpressing mouse osteopontin vitamin D-responsive element assessed as transcriptional activation at 10^-6 M after 16 hrs by dual luciferase reporter gene assay. The assay is classed as functional, cell-based. Particulars: COS-7. The essentials:
as §3

Assay [14] deals with T2, Vitamin D3 receptor (Homo sapiens). Nature of the assay: Agonist activity at full length human VDR expressed in african green monkey Cos7 cells overexpressing mouse osteopontin vitamin D-responsive element assessed as transcriptional activation after 16 hrs by dual luciferase reporter gene assay. The format is functional, cell-based. The note with it: COS-7. In a few lines:
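COS-7 cells in DMEM with 5% FBS were lipofected with full-length pCMX-hVDR, the SPPx3-TK-Luc osteopontin VDRE reporter and pRL-CMV. After 8 h, ligand or ethanol vehicle was added for 16 h. Dual luciferase read-out was normalized to the internal control. Activity at 10^-8 M 1,25-(OH)₂D₃ was set as 1; triplicate.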

Assay [15] deals with HEK293. Nature of the assay: Induction of CYP24A1 mRNA expression in HEK293 cells at 10^-6 M after 24 hrs by quantitative real time PCR. The format is functional, cell-based. The note with it: Homo sapiens. In a few lines:
as §2

Assay [16] addresses T2, Vitamin D3 receptor (Homo sapiens). Put plainly: Agonist activity at human VDR expressed in african green monkey COS7 cells overexpressing GAL4 response element assessed as SRC1 peptide recruitment by mammalian two hybrid assay. The note with it: COS-7. The assay is classed as functional, cell-based.
For assay [17] the target is unchanged. Put plainly: Agonist activity at human VDR expressed in african green monkey COS7 cells overexpressing GAL4 response element assessed as RXRalpha recruitment by mammalian two hybrid assay. The format is functional, cell-based. Particulars: COS-7.

As to `C=C1/C(=C\C=C2/CCC[C@]3(C)[C@@H]([C@H](C)[C@@H](CCO)CCCC)CC[C@@H]23)C[C@@H](O)C[C@@H]1O`, the outcome in the assay on HL-60 [1] was inactive. The midpoint of the response on Vitamin D3 receptor, the EC50, lay at 11 nM.

As to `C=C1/C(=C\C=C2/CCC[C@]3(C)[C@@H]([C@H](C)[C@@H](CCCC)C[C@H](O)C(C)C)CC[C@@H]23)C[C@@H](O)C[C@@H]1O`, the Activity result in assay [2], in assay [4] and in [5] was “Dose-dependent effect” throughout. Moreover, in the assay on HEK293 [3], the result was Active. In the assay with HL-60 [1], the result was inactive. Moreover, a half-maximal effect on Vitamin D3 receptor (EC50) was put at 3.8 nM.

At Vitamin D3 receptor, `C=C1/C(=C\C=C2/CCC[C@]3(C)[C@@H]([C@H](C)[C@@H](CCCC)C[C@@H](O)C(C)C)CC[C@@H]23)C[C@@H](O)C[C@@H]1O` had an EC50 of 20 nM.

With `C=C1/C(=C\C=C2/CCC[C@]3(C)[C@@H]([C@H](C)CCCC(C)(C)O)CC[C@@H]23)C[C@@H](O)C[C@@H]1O`, the outcome in the assay with HL-60 [1] and in the assay with HL-60 [6] was Active.

For the molecule `C=C1/C(=C\C=C2/CCC[C@]3(C)[C@@H]([C@H](C)[C@H](CCO)CCCC)CC[C@@H]23)C[C@@H](O)C[C@@H]1O`, the Activity result (in assay [2]; in the assay with HEK293 [7]; in [4]; in assay [5]) was “Dose-dependent effect” each time. The result (with HEK293 [3]; with HL-60 [8]; with HL-60 [6]; in assay [9]; in [10]; in the assay on HL-60 [11]) was Active. Also, the result with HL-60 [1] was inactive. For the same molecule, at Vitamin D3 receptor, the concentration giving a half-maximal response (EC50) is 1.2 nM.

On to `C=C1/C(=C\C=C2/CCC[C@]3(C)[C@@H]([C@@H](C)[C@@H](CCO)CCCC)CC[C@@H]23)C[C@@H](O)C[C@@H]1O`, for which the Activity result in assay [2], in assay [4] and in assay [5] was “Dose-dependent effect” throughout. Besides, the outcome (with HEK293 [3]; in [12]) was Active. In addition, the outcome with HL-60 [1] was inactive. This molecule came in with a 50% effective concentration (EC50) on Vitamin D3 receptor of 20 nM.

`C=C1/C(=C\C=C2/CCC[C@]3(C)[C@@H]([C@H](C)[C@H](CCCC)C[C@H](O)C(C)C)CC[C@@H]23)C[C@@H](O)C[C@@H]1O`: the Activity result in assay [2], in assay [4] and in [5] was “Dose-dependent effect” throughout. The outcome (in the assay with HEK293 [3]; in assay [13]) was Active. In the assay with HL-60 [1], the result was inactive. At Vitamin D3 receptor, this molecule returned an EC50 of 3.4 nM.

For the molecule `C=C1/C(=C\C=C2/CCC[C@]3(C)[C@@H]([C@H](C)[C@H](CCCC)C[C@@H](O)C(C)C)CC[C@@H]23)C[C@@H](O)C[C@@H]1O`, the outcome in the assay with HL-60 [1] was inactive. At Vitamin D3 receptor, a half-maximal effect (EC50) was put at 16 nM.

As for `C=C1/C(=C\C=C2/CCC[C@]3(C)[C@@H]([C@@H](C)[C@H](CCO)CCCC)CC[C@@H]23)C[C@@H](O)C[C@@H]1O`, the outcome (in assay [14]; in the assay on HEK293 [15]; in the assay on HL-60 [1]; in assay [16]; in [17]) was Active. It took 2 nM to reach a half-maximal effect at Vitamin D3 receptor (EC50).
